Sampled rows, rich in hits. Any-hit rate of the full collection: about 2.8%.
ASAP1 GAP inh: blocks human ASAP1-stimulated Arf1 GTP hydrolysis | Q9ULH1 | GDP FP detection | inhibition, % at 16.5 µM | 0.19% of 360,000 active | AID 624377; in the data active = inhibition above about 25%
PAFAH1B2 inh: inhibitors of human PAFAH1B2; P68402; recombinant PAFAH1B2, FP-rhodamine activity probe, fluorescence polarization; AID 492953; 1.2% of 340,000 active; inhibition, % at 3.39 µM;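 active = inhibition above the mean of all tested compounds plus 3 SD, cut at about 24% in these data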
Target sequence (P68402 whole entry, looked up): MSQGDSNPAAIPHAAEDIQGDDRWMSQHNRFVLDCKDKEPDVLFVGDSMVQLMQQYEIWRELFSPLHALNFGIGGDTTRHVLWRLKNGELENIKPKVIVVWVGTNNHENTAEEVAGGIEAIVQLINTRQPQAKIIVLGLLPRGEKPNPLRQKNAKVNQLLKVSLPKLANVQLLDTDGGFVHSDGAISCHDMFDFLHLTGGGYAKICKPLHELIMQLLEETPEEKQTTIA
PAFAH1B3 FP inh: PAFAH1B3 (human) inhibition | recombinant PAFAH1B3, FP-rhodamine probe, fluorescence polarization | Q15102 | inhibition, % at 3.39 µM | 0.28% of 340,000 active;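 active = inhibition above the screen-wide average of all tested compounds plus 3 SD, cut at about 25% in these data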
Target sequence (Q15102 whole entry, looked up): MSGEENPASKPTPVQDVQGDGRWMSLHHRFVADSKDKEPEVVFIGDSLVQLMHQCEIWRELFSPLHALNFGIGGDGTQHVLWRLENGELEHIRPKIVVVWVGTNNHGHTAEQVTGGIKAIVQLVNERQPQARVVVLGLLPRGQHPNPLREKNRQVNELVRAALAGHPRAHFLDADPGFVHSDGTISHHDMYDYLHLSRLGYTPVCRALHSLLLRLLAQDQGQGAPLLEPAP
PAFAH2 inh: PAFAH2 (human) inhibition. Q99487. recombinant PAFAH2, FP-rhodamine activity probe, fluorescence polarization. inhibition, % at 3.39 µM. 0.99% of 340,000 active;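 active = inhibition above the mean over all tested compounds plus 3 SD, cut at about 30% in these data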;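 note: inhibitors block probe labeling of enzyme so polarization drops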
ARFGAP1 inh: rat ARFGAP1 inhibition; Arfgap1-stimulated ARF1 GTP hydrolysis, GDP FP detection; AID 651572; inhibition, % at 16.5 µM; 0.26% of 360,000 active;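 active = inhibition above a per-plate limit, mean inhibition of low control wells plus 3 SD, cut at about 25% in these data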
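material = rat Arfgap1 catalytic domain, aa 1-136 | also added = human ARF1(Δ1-17)-GTP substrate | compound dosing = one concentration, 16.5 µM, DMSO 1.26% | times = GTP hydrolysis reaction 2 h at 25 °C | measured by = FP, GDP Alexa 633 tracer displaced from anti-GDP antibody, 620/688 nm | evaluation = percent inhibition of Arfgap1-stimulated GTP hydrolysis | replication = single well per compound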
pPAFAH FP inh: pPAFAH (human) enzyme inhibition; recombinant pPAFAH, FP-rhodamine probe fluorescence polarization; inhibition, % at 3.39 µM; 1.5% of 330,000 active; AID 463082;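 active = inhibition above the mean inhibition across the screen plus 3 SD, cut at about 25% in these data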;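 note: inhibitors block binding of the rhodamine activity-based probe so polarization drops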
Hits are given with their value; i = inactive; nt = no result given.

SMILES | ASAP1 GAP inh | PAFAH1B2 inh | PAFAH1B3 FP inh | PAFAH2 inh | ARFGAP1 inh | pPAFAH FP inh
COC(=O)CCCC1=CC2=CC(=O)C(C)(OC(=O)c3ccc(Cl)nc3)C(=O)C2=CO1 (stereo unspecified) | nt | nt | nt | nt | nt | 36
COc1ccc(-c2csc(C(NC(C)=O)c3ccccc3)n2)cc1 (stereo unspecified) | i | nt | nt | nt | i | nt
O=C(CCc1nnc(Cc2c[nH]c3ccccc23)o1)NC(C1CC1)C1CC1 | i | i | i | i | i | i
O=C(O)C(c1ccccc1)N1C(=O)/C(=C\c2ccc(-c3ccccc3Cl)o2)SC1=S (stereo unspecified) | i | i | i | 45 | i | 63
Cc1cc(C)cc(NC(=O)COC(=O)CCC2CCCC2)c1 | i | i | i | i | i | i
O=C(Nc1cc(=O)[nH]c(=O)[nH]1)c1cc(Cl)ccc1Cl | i | i | i | i | i | i
CC1(Cc2cc(Cl)ccc2C(F)(F)F)C(=O)Nc2cc(-c3ccccc3Cl)ccc21 (stereo unspecified) | i | nt | nt | nt | i | nt
COC/C=C/C1=CC2=CC(=O)C(C)(OC(=O)c3cnc4ccccc4n3)C(=O)C2=CN1CCCCO (stereo unspecified) | i | i | i | i | i | i
COc1ccc(NS(=O)(=O)c2ccc(-c3n[nH]c(=S)n3Cc3ccccc3)cc2)cc1 | i | i | i | i | i | 25
CC1=CCC(C(=O)O)C(C(=O)Nc2ccc(-c3nc4ccc(C)cc4s3)cc2)C1 (stereo unspecified) | i | i | i | i | i | 34
COC(=O)N/N=C/c1cc(OC)c(O)c([N+](=O)[O-])c1 | i | i | i | i | i | i
CCOc1ncccc1C(=O)OCC(=O)Nc1ccc(-c2nc3ccc(C)cc3s2)cc1 | i | i | i | i | i | 25
CN(C)C(=O)c1ccc(NC(=O)CN2C(=O)NC3(CCCc4ccccc43)C2=O)cc1 (stereo unspecified) | i | i | i | i | i | i
O=C(CN1CCN(S(=O)(=O)c2ccc(F)cc2)CC1)c1ccc(O)c(O)c1 | i | i | i | i | i | i
CC(=O)OC[C@]12CC[C@H]3[C@@](C)(CC[C@H]4C(C)(C)CCC[C@]34C)[C@@H]1C[C@H](C1=CC(=O)O[C@@H]1OC(C)=O)O2 | nt | nt | nt | nt | nt | 44.9
COc1ccc(S(=O)(=O)N2CCCC(C(F)(F)F)C2)cc1 (stereo unspecified) | i | i | i | i | i | i
COC/C=C/C1=CC2=CC(=O)C(C)(OC(=O)c3cnc4ccccc4n3)C(=O)C2=CN1CCc1ccccn1 (stereo unspecified) | nt | nt | nt | nt | nt | 25
CC1(C)CC(=O)C=C(c2ccc3ccccc3c2)C1 | i | i | i | i | i | i
COC(=O)C[C@@H]1CC[C@H](NC(=O)Cc2ccccn2)[C@@H](CO)O1 | i | nt | nt | nt | i | nt
N#CC1C=Cc2c(ccc3ccccc23)N1C(=O)c1ccccc1 (stereo unspecified) | i | i | i | i | i | nt
N#Cc1ccsc1NC(=O)CN1C(=O)NC2(CCCC2)C1=O | i | i | i | i | i | 27
COC(=O)c1cc(NS(=O)(=O)c2ccc(N3CCCCCC3)c([N+](=O)[O-])c2)cc(C(=O)OC)c1 | i | 33 | i | i | i | i
COc1cc(/C=N/N(C)S(=O)(=O)c2ccc(C)cc2)cc([N+](=O)[O-])c1O | i | 36 | i | i | i | i
O=C(COC(=O)COc1ccc(Cl)cc1)NCCCc1ccccc1 | i | 29 | i | i | i | i
CCCNC(=O)c1onc(CSc2nc3ccccc3[nH]2)c1C(=O)NCCC | i | i | i | i | i | i
SMILES | ASAP1 GAP inh | PAFAH1B2 inh | PAFAH1B3 FP inh | PAFAH2 inh | ARFGAP1 inh | pPAFAH FP inh
CC(=O)Oc1ccc2nc(/C=C/c3ccc(C=O)cc3)oc(=O)c2c1 | i | i | i | i | i | i
CC(NC(=O)c1ccco1)C(=O)N1CC=C(c2ccccc2)CC1 (stereo unspecified) | i | i | i | i | i | i
O=C(c1cncc(Br)c1)N1CCN(S(=O)(=O)c2ccc(Cl)cc2)CC1 | i | 25 | i | i | i | i
COC(=O)/C=C1\S/C(=N/NC(=O)c2ccccc2)NC1=O | i | i | i | i | i | i
COc1ccccc1C(=O)ON=C1c2ccccc2-c2ccccc21 | i | i | i | 57 | i | 29
CCOC(=O)C1CCN(C(=O)COc2ccc3c(C)cc(=O)oc3c2)CC1 | i | i | i | i | i | i
CC(C)C(CCNCc1ccccn1)c1ccc(Cl)cc1 (stereo unspecified) | i | 45 | 35 | 45 | i | i

Compound activity as filed in PubChem.
